In ChEMBL document CHEMBL1135620, “Cyclosporins: structure-activity relationships for the inhibition of the human FPR1 formylpeptide receptor” (J Med Chem, 2002):
pIC50: −log10 of the molar value.

Key:
fMet-Leu-Phe receptor = biological target: T1, fMet-Leu-Phe receptor (Homo sapiens, UniProt P21462); test: Inhibitory activity against human formylpeptide receptor (FPR) of human leukemia HL-60 cells; type: cell-based
T1 sequence (P21462 whole entry): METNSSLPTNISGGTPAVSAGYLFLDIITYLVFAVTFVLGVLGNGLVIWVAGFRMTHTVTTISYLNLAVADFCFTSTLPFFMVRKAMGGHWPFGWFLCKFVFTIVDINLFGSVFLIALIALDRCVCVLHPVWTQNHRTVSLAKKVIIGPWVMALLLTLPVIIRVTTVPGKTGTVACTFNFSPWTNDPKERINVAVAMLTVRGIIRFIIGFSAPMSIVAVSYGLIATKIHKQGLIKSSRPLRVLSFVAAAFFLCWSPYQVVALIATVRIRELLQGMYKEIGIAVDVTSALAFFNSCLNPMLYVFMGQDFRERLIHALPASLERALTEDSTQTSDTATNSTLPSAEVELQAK
How it was run: (§1)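 HL-60 cells differentiated 48 h with 0.2 mM dibutyryl cAMP, washed, then treated with 5 μM cytochalasin B (5–10 min, 37 °C). Stimulated 10 min with 30 nM f-MLF. N-acetyl-β-D-glucosaminidase release read at 410 nm on p-nitrophenyl substrate after spontaneous-release subtraction. Duplicate wells; IC20/IC50 as mean ± SD of independent experiments.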

[1] = biological target: T2, fMet-Leu-Phe receptor (Homo sapiens) (UniProt P21462); test: Inhibitory activity against Human formylpeptide receptor (FPR) of human leukemia HL-60 cells; type: cell-based; how it was run: as §1
T2 sequence (whole entry): T1 sequence (P21462 whole entry)

| Compound | pIC50 (fMet-Leu-Phe receptor; hl-60) | IC20 [1] | pIC50 (fMet-Leu-Phe receptor) |
| --- | --- | --- | --- |
| C/C=C/C[C@@H](C)[C@@H](O)C1NC(=O)[C@H](C(C)C)N(C)C(=O)[C@H](CC(C)C)N(C)C(=O)[C@H](CC(C)C)N(C)C(=O)[C@@H](C)NC(=O)[C@H](C)NC(=O)[C@@H](CC(C)C)N(C)C(=O)[C@@H](C(C)C)NC(=O)[C@@H](CC(C)C)N(C)C(=O)CN(C)C(=O)[C@H](C(C)C)NC1=O (some centres undefined) | < 5.00 | 2000 nM | – |
| C/C=C/C[C@@H](C)[C@@H](O)[C@H]1C(=O)N[C@@H](CC)C(=O)N(C)CC(=O)N(C)[C@H](CC(C)C)C(=O)N[C@H](C(C)C)C(=O)N(C)[C@H](CC(C)C)C(=O)N[C@@H](C)C(=O)N[C@H](C)C(=O)N(C)[C@@H](CC(C)C)C(=O)N(C)[C@@H](CC(C)C)C(=O)N(C)[C@H]([C@H](C)CC)C(=O)N1C | 5.80 | 290 nM | – |
| CC/C=C/C[C@@H](C)[C@@H](O)[C@H]1C(=O)N[C@@H](CCC)C(=O)N(C)CC(=O)N(C)[C@@H](CC(C)C)C(=O)N[C@@H](C(C)C)C(=O)N(C)[C@@H](CC(C)C)C(=O)N[C@@H](C)C(=O)N[C@H](C)C(=O)N(C)[C@@H](CC(C)C)C(=O)N(C)[C@@H](CC(C)C)C(=O)N(C)[C@@H](C(C)C)C(=O)N1C | – | – | < 5.00 |
| C/C=C/C[C@@H](C)[C@@H](O)[C@H]1C(=O)N[C@@H](CC)C(=O)NCC(=O)N(C)[C@@H](CC(C)C)C(=O)N[C@@H](C(C)C)C(=O)N(C)[C@@H](CC(C)C)C(=O)N[C@@H](C)C(=O)N[C@H](CO)C(=O)N(C)[C@@H](CC(C)C)C(=O)N(C)[C@@H](CC(C)C)C(=O)N(C)[C@@H](C(C)C)C(=O)N1C | – | – | < 5.30 |
| C/C=C/C[C@@H](C)[C@@H](O)[C@H]1C(=O)N[C@@H]([C@@H](C)O)C(=O)N(C)CC(=O)N(C)[C@@H](CC(C)C)C(=O)N[C@@H](CC(C)C)C(=O)N(C)[C@@H](CC(C)C)C(=O)N[C@@H](C)C(=O)N[C@H](C)C(=O)N(C)[C@@H](CC(C)C)C(=O)N[C@@H](CC(C)C)C(=O)N(C)[C@@H](C(C)C)C(=O)N1C | – | – | 6.23 |
| C/C=C/C[C@@H](C)[C@@H](O)[C@H]1C(=O)N[C@@H]([C@@H](C)O)C(=O)N(C)CC(=O)N[C@@H](CC(C)C)C(=O)N[C@@H](CC(C)C)C(=O)N(C)[C@@H](CC(C)C)C(=O)N[C@@H](C)C(=O)N[C@](O)(C(C)C)C(=O)N(C)[C@@H](CC(C)C)C(=O)N[C@@H](CC(C)C)C(=O)N(C)[C@@H](C(C)C)C(=O)N1C | – | – | 6.25 |
| C/C=C/C[C@@H](C)[C@@H](O)[C@H]1C(=O)N[C@@H](CCC)C(=O)N(C)CC(=O)N(C)[C@@H](CC(C)C)C(=O)N[C@@H](C(C)C)C(=O)N(C)[C@@H](CC(C)C)C(=O)N[C@@H](C)C(=O)N[C@H](C)C(=O)N[C@@H](CC(C)C)C(=O)N(C)[C@@H](CC(C)C)C(=O)N(C)[C@@H](C(C)C)C(=O)N1C | – | – | < 5.00 |
| CC/C=C/C[C@@H](C)[C@@H](O)[C@H]1C(=O)N[C@@H](CC)C(=O)N(C)CC(=O)N(C)[C@@H]([C@@H](C)CC)C(=O)N[C@@H](C(C)C)C(=O)N(C)[C@@H](CC(C)C)C(=O)N[C@@H](C)C(=O)N[C@H](C)C(=O)N(C)[C@@H](CC(C)C)C(=O)N(C)[C@@H](CC(C)C)C(=O)N(C)[C@@H](C(C)C)C(=O)N1C | – | – | 5.15 |
| C/C=C/C[C@@H](C)[C@@H](O)[C@H]1C(=O)N[C@@H](CCC)C(=O)N(C)CC(=O)N(C)[C@@H](CC(C)C)C(=O)N[C@@H](CC(C)C)C(=O)N(C)[C@@H](CC(C)C)C(=O)N[C@@H](C)C(=O)N[C@H](C)C(=O)N(C)[C@@H](CC(C)C)C(=O)N(C)[C@@H](CC(C)C)C(=O)N(C)[C@@H](C(C)C)C(=O)N1C | – | – | < 5.00 |
| C/C=C/C[C@@H](C)[C@@H](O)[C@H]1C(=O)N[C@@H]([C@@H](C)O)C(=O)NCC(=O)N(C)[C@@H](CC(C)C)C(=O)N[C@@H](CC(C)C)C(=O)N(C)[C@@H](CC(C)C)C(=O)N[C@@H](C)C(=O)N[C@](O)(C(C)C)C(=O)N(C)[C@@H](CC(C)C)C(=O)N[C@@H](CC(C)C)C(=O)N(C)[C@@H](C(C)C)C(=O)N1C | – | – | 6.52 |
| CC/C=C/C[C@@H](C)[C@@H](O)[C@H]1C(=O)N[C@@H]([C@@H](C)O)C(=O)N(C)CC(=O)N(C)[C@@H](CC(C)C)C(=O)N[C@@H](C(C)C)C(=O)N(C)[C@@H](CC(C)C)C(=O)N[C@@H](C)C(=O)N[C@H](C)C(=O)N(C)[C@@H](CC(C)C)C(=O)N(C)[C@@H](CC(C)C)C(=O)N(C)[C@@H](C(C)C)C(=O)N1C | – | – | < 5.00 |
| C/C=C/C[C@@H](C)[C@@H](O)C1NC(=O)[C@H](C(C)C)N(C)C(=O)[C@H](CC(C)C)N(C)C(=O)[C@H](CC(C)C)N(C)C(=O)[C@@H](C)NC(=O)[C@H](C)NC(=O)[C@@H](CC(C)C)N(C)C(=O)[C@@H](C(C)C)NC(=O)[C@@H](CC(C)C)N(C)C(=O)CN(C)C(=O)[C@H](CC)NC1=O (some centres undefined) | 5.19 | 1900 nM | – |
| C/C=C/C[C@@H](C)[C@@H](O)[C@H]1C(=O)N[C@@H](CC)C(=O)N(C)CC(=O)N(C)[C@@H](CC(C)C)C(=O)N[C@@H](C(C)C)C(=O)N(C)[C@@H](CC(C)C)C(=O)N[C@@H](C)C(=O)N[C@H](C)C(=O)N[C@@H](CC(C)C)C(=O)N(C)[C@@H](CC(C)C)C(=O)N(C)[C@@H](C(C)C)C(=O)N1C | – | – | 5.52 |
| C/C=C/C[C@@H](C)[C@@H](O)C1NC(=O)[C@H](C(C)C)N(C)C(=O)[C@H](CC(C)C)N(C)C(=O)[C@H](CC(C)C)N(C)C(=O)[C@@H](C)NC(=O)[C@H](C)NC(=O)[C@@H](CC(C)C)N(C)C(=O)[C@@H](C(C)C)NC(=O)[C@@H](CC(C)C)N(C)C(=O)CN(C)C(=O)[C@H]([C@@H](C)O)NC1=O (some centres undefined) | 5.26 | 1500 nM | – |
| C/C=C/C[C@@H](C)[C@@H](O)[C@H]1C(=O)N[C@@H](CCC)C(=O)N(C)CC(=O)N(C)[C@@H](CC(C)C)C(=O)N[C@@H](C(C)C)C(=O)N(C)[C@@H](CC(C)C)C(=O)N[C@@H](C)C(=O)N[C@H](C)C(=O)N(C)[C@@H](CC(C)C)C(=O)N[C@@H](CC(C)C)C(=O)N(C)[C@@H](C(C)C)C(=O)N1C | – | – | < 5.52 |
